Measured values collected from several papers.
Protocols differ between the studies behind these lines.
Cell line: MDA-MB-231
Read-out: cell growth or viability

Structure (SMILES) | test | conditions | IC50
COC1(C2CSC(=O)N2)CC2CC(CCC(C)C=CC=CCCC(C)=CC(=O)O2)O1 (stereo not shown) | MTT | 72 h | 23.4 µM
CC(C)=CCc1c(O)cc2oc3cc(O)c(O)c(CC=C(C)C)c3c(=O)c2c1O |  | 48 h | 16.4 µM
Cc1coc2c1c(=O)oc1c3ccccc3ccc21 | SRB | 72 h | 10.3 µg/mL
COc1ccc2c(c1)[nH]c1c(C)nccc12 | MTT | 72 h | 16.7 µM
N.N.[Cl][Pt][Cl] |  | 48 h | 27.5 µM
N.N.O=C([O-])C1(C(=O)[O-])CCC1.[Pt+2] | MTT | 96 h | 33 µM
CCC1(c2ccc(N)cc2)CCC(=O)NC1=O (stereo not shown) | CCK-8 | 48 h | > 50 µM
Nc1cc(Cl)c(Cl)cc1N |  | 72 h | 150 µM
Cn1c(CCCC(=O)O)nc2cc(N(CCCl)CCCl)ccc21 | MTT |  | 13.3 µM
CO[C@]1([C@@H]2CSC(=O)N2C(=O)c2ccccc2)C[C@H]2C[C@@H](CC[C@H](C)/C=C\C=C\CC/C(C)=C\C(=O)O2)O1 | MTT | 72 h | 4.48 µM
N.N.[Cl][Pt][Cl] | SRB |  | 12.2 µM
CO[C@]1([C@@H]2CSC(=O)N2C)C[C@H]2C[C@@H](CC[C@H](C)/C=C\C=C\CC/C(C)=C\C(=O)O2)O1 | MTT | 72 h | 19.9 µM
N[C@@H](Cc1ccc(N(CCCl)CCCl)cc1)C(=O)O | CCK-8 | 48 h | > 50 µM
